HDAC3 inh – human HDAC3 inhibition | O15379 | recombinant HDAC3, fluorogenic peptide/trypsin coupled, fluorescence | inhibition, % at 8.3 µM | 320,000 tested, 0.15% active | AID 2718; in the data active means inhibition above about 26%, passing the limit was not always enough; inconclusive means no clear call, values can overlap the other calls
Target sequence (O15379 whole entry, looked up): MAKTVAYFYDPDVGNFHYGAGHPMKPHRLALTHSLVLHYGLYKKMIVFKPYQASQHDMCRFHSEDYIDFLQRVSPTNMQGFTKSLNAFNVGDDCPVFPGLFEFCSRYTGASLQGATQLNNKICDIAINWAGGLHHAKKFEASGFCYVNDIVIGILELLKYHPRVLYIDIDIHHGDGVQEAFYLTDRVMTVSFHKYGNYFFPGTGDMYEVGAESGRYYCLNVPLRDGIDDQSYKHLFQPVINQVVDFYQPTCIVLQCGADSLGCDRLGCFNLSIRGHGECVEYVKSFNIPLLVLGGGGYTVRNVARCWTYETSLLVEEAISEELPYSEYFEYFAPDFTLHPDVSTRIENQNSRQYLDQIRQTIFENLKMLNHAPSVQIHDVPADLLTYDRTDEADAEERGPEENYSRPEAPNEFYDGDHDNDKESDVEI
Efflux pump mplx – antifungal efflux pump inhibition, Nile Red retention; 330,000 tested, 0.44% active; inhibition, % at 10 µM; S. cerevisiae Candida pump triplex;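 active means plate passing quality check with inhibition over a set limit, or well fluorescence over plate mean plus 4 SD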;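 further: Nile Red retained in pooled yeast measured as flow cytometry median fluorescence; 0% = buffer negative control and 100% = Enniatin B positive control; higher means more Nile Red kept so more efflux inhibition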
T cruzi inh – T. cruzi replication inhibition | T. cruzi beta-gal in NIH3T3, luminescence, 90 h | inhibition, % (test concentration not listed) | 300,000 tested, 1.4% active;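 active means mean inhibition across valid replicates above about 55%, limit read from the data; inconclusive means mean below that limit but half or more replicates reach it; inactive means mean below it, under half of replicates reach it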;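 further: signal also drops with host cell toxicity which is not excluded here; 0% = plate median of DMSO wells and 100% = zero luminescence signal; higher percent means less beta-gal luminescence so fewer parasites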
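System: NIH/3T3 fibroblasts plus reporter T. cruzi. Medium: DMEM plus 2% FBS. Probe or stimulus: 5000 reporter trypomastigotes per well. Compound: single 50 nL compound addition per well in DMSO. Incubation: co-culture of at least 90 h after 3 h attachment. Detection: GalScreen β-gal luminescence, detergent lysis, 60 min. Evaluation: parasite load inhibition, %.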
PolyA inhibitor – blocks polyadenylation in yeast reporter cells; activity score, % at 12 µM; AID 1875; 300,000 tested, 0.02% active; S. cerevisiae SKY197-pL101 polyadenylation reporter, beta-gal luminescence; efflux-impaired pdr1/pdr3 knockout yeast; score 100 = 6 SD above DMSO;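 active means lowest replicate activity score at least 50, where 100 means six control SD above control mean; inconclusive means lowest score under 50 but half or more replicates reach 50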;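 further: yeast exposed to compound for 9 h at 30 °C; higher score means more reporter readthrough which indicates perturbed polyadenylation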
AI-2 QS mod – modulators of Vibrio harveyi AI-2 quorum sensing system. Vibrio harveyi JMH597 AI-2 luminescence/OD600 ratio, 9 h; active compounds read low; strain lacks LuxN and CqsS sensors; 0 = neutral-control median. activity change, % at 7.5 µM. 300,000 tested, 0.4% active; in the data active means activity change below about -75%, passing the limit was not always enough; inconclusive means no clear call, values can overlap the other calls;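 further: luminescence divided by OD600 gain over 9 h not by final OD600 alone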
JMH597 growth rt – retest Vibrio harveyi JMH597 growth inhibition; shares compounds with AI-2 QS mod; OD600 absorbance, 9 h; lacks LuxN and CqsS sensors; growth inhibition, % at 7.5 µM; 750 tested, 1% active; AID 2726;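 active means every replicate shows growth inhibition above 50%; inconclusive means at least half, but not all, replicates pass that cutoff; inactive means fewer than half of replicates pass it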
BB721 lum counter – retest counter-screen: BB721 constitutive quorum sensing luminescence decrease; inhibition, % at 7.5 µM; Vibrio harveyi BB721 luminescence, 9 h; 750 tested, 95% active; shares compounds with AI-2 QS mod;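 active means inhibition above about 80% in every replicate, not just on average, limit read from the data; inconclusive means at least half of replicates past the limit, but not all; inactive means fewer than half of replicates past the limit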
BB721 growth rt – retest: blocks Vibrio harveyi BB721 growth; OD600 absorbance, 9 h; growth inhibition, % at 7.5 µM; shares compounds with AI-2 QS mod; 750 tested, 3% active; AID 2728;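 active means every replicate shows growth inhibition above 50%; inconclusive means at least half but not all replicates above 50% inhibition; inactive means under half of replicates above 50% inhibition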
AI-2 QS JMH597 – Vibrio harveyi AI-2 signaling luminescence modulation – JMH597 strain, confirmation. shares compounds with AI-2 QS mod. 750 tested, 97% active. inhibition, % at 7.5 µM. Vibrio harveyi JMH597 AI-2 quorum sensing luminescence, 9 h; luxN and CqsS knockout, AI-2 only;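 active means every replicate shows more than 75% inhibition of signal versus neutral control wells; inconclusive means half to three quarters of replicates exceed 75% inhibition; inactive means fewer than half of replicates exceed 75% inhibition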
Numbers without * were called inactive; ? = inconclusive; nt = not tested or not shown. The list is not random: actives were taken first. Their share in the collection is about 2.2%.

SMILES | HDAC3 inh | Efflux pump mplx | T cruzi inh | PolyA inhibitor | AI-2 QS mod | JMH597 growth rt | BB721 lum counter | BB721 growth rt | AI-2 QS JMH597
COc1ccc(OC)c(NC(=O)C2CCN(S(=O)(=O)c3ccc4c(c3)CC(C)N4C(C)=O)CC2)c1 (configuration not stated) | -1 | 0 | 12 | -5 | 7 | nt | nt | nt | nt
COc1ccc(C(NC(C)=O)c2nccc3cc(OC)c(OC)cc23)cc1OC (configuration not stated) | 1 | 0 | -26 | -1 | 8 | nt | nt | nt | nt
CCOc1cc(CN2CCCC(N3CCN(c4ccc(F)cc4)CC3)C2)ccc1OC (configuration not stated) | -3 | 0 | 51 | 0 | 8 | nt | nt | nt | nt
CCSc1nc2sc3c(c2c(=O)n1-c1ccccc1)CCN(C)C3 | 2 | 0 | 48 | 9 | 15 | nt | nt | nt | nt
O=C(c1ccc(COc2ccc(Cl)cc2)o1)N1CCN(Cc2ccc3c(c2)OCO3)CC1 | 7 | 0 | ? | 14 | -97* | 133* | 100* | 111* | 100*
CCC(=O)NC(C)c1cc(Cl)c2cccnc2c1O (configuration not stated) | 6 | 0 | nt | nt | nt | nt | nt | nt | nt
c1ccc(Sc2ncccn2)nc1 | 6 | 0 | -26 | 4 | 19 | nt | nt | nt | nt
O=C(Nc1nc2ccc(F)cc2s1)C1CCN(S(=O)(=O)c2cc([N+](=O)[O-])ccc2Cl)CC1 | 0 | 0 | 49 | -1 | 23 | nt | nt | nt | nt
CNC(=O)Cn1nc(-c2ccc(Cl)cc2)c2ccccc2c1=O | -2 | 0 | -4 | 6 | 23 | nt | nt | nt | nt
CC(NC(N)=O)C(=O)Nc1ccc(Cl)c(S(=O)(=O)Nc2ccc(Br)cc2)c1 (configuration not stated) | -10 | 0 | -8 | 0 | 15 | nt | nt | nt | nt
C[C@@]12C(=O)Nc3ccc(Br)cc3C(=O)N1[C@H]1c3cc(Cl)ccc3OC[C@@H]1[C@@H]2c1ccccc1 | 2 | 1 | nt | nt | nt | nt | nt | nt | nt
O=C(c1cc2cc(Cl)ccc2[nH]1)N1CCN(Cc2ccc3c(c2)OCO3)CC1 | 13 | 0 | 30 | 17 | -94* | 18 | 98* | -98 | 99*
O=C(NCc1ccc(Cl)cc1)C(=O)c1c[nH]c2ccccc12 | 9 | 0 | -3 | 1 | -89* | -18 | 97* | -31 | 98*
COc1ccc(C2=NC(=O)/C(=C\c3cc(OC)c(OC)c(OC)c3)O2)cc1 | -1 | 0 | nt | nt | nt | nt | nt | nt | nt
COc1ccc(/C=N/Nc2ccc(C(=O)O)cc2)cc1OC | nt | 0 | -8 | 2 | -93* | -9 | 96* | 7 | 97*
CSc1ncccc1C(=O)OCC(=O)Nc1ccc(S(=O)(=O)N2CCCC2)cc1 | 1 | 0 | -15 | -9 | -92* | 49 | 98* | 43 | 99*
CCCc1ccc(S(=O)(=O)N(C)S(=O)(=O)c2ccc(F)cc2)cc1 | 5 | 0 | 20 | -26 | ? | 45 | 46 | 26 | 99*
COc1cc(/C=C2\SC(=Nc3ccccc3)N(CCc3c[nH]c4ccccc34)C2=O)ccc1OC(C)C(=O)O (configuration not stated) | -2 | 0 | -4 | -6 | 37 | nt | nt | nt | nt
CC(C)(C)c1ccc(C(=O)NNc2cc(N3CCOCC3)nc(N3CCOCC3)n2)cc1 | 3 | 0 | 17 | -1 | 8 | nt | nt | nt | nt
CC(=O)Nc1ccc(NC(=O)C(C)OC(=O)c2cccc(S(=O)(=O)N3CCCC3)c2)cc1 (configuration not stated) | -4 | 0 | -9 | -9 | 8 | nt | nt | nt | nt
c1ccc(CSc2nnc(-c3cccs3)o2)cc1 | -2 | 0 | 5 | -6 | -90* | -1 | 97* | -10 | 98*
Cn1cnc(S(=O)(=O)Nc2ccc(OC(F)(F)F)cc2)c1 | 6 | 0 | -16 | 7 | ? | 1 | -34 | -27 | 88*
COC(=O)c1cc([N+](=O)[O-])c(-n2ccnc2)c([N+](=O)[O-])c1 | -2 | 0 | -10 | 25 | 10 | nt | nt | nt | nt
Cc1ccc(CNC(=O)CCc2ccccc2)cc1 | -2 | 0 | 0 | 7 | -81* | 18 | 93* | 18 | 94*
CCN(CC)CCNC(=O)COc1ccc(OC)cc1 | 1 | 0 | -16 | 5 | 18 | nt | nt | nt | nt
CC(C)=CC(=O)OCC(=O)Nc1ccc(SC(F)F)cc1 | 3 | 0 | -3 | 15 | -87* | 19 | 93* | -3 | 96*

Screening results from PubChem BioAssay.
